Results from ChEMBL document CHEMBL1155475, “Semisynthesis and pharmacological activities of thyroxine analogs: Development of new angiogenesis modulators” (2010).

How the values were obtained:
Format in all cases: functional
Gallus gallus [1] = species: Gallus gallus; test: Stimulation of angiogenesis of fertilized chicken egg membrane assessed as stimulation of blood vessel formation at 10 ug/CAM after 48 hrs by CAM assay
Procedure, shortened: (§1)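 Chick chorioallantoic membrane model. Filter disks are soaked in 3 mg/mL cortisone acetate in 95% ethanol, air-dried, then saturated with test agent, L-T4 or FGF, and placed on the CAM. Agents are tested at 10 µg/CAM. Tissue beneath the disk is harvested after 48 h and examined by stereomicroscope at 50× with digital image capture. Data are mean ± SEM, n = 8.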

Mus musculus = test: Stimulation of angiogenesis in Matrigel plug implanted C57BL/6 mouse assessed as increase of hemoglobin level after 14 days at 10 ug/plug by Matrigel assay
Procedure, shortened: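 Mouse subcutaneous Matrigel plug. Matrigel is kept cold and compound is added with or without agonist. Plugs are injected subcutaneously at three sites per animal, 100 µL total. On day 14 the plugs are collected, homogenized in ddH2O and centrifuged 4000 rpm for 10 min. Supernatant is mixed with Drabkin's reagent for 15–30 min, A540 is read, and hemoglobin (mg/mL) is taken from a standard curve. Three implants per mouse, n = 6 per group.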

Gallus gallus [2] = species: Gallus gallus; test: Antiangiogenesis of fertilized chicken egg membrane assessed as inhibition of FGF-induced blood vessel formation at 10 ug/CAM after 48 hrs by CAM assay; procedure, shortened: as §1

Row | Structure (SMILES) | Activity (Gallus gallus [1]) | Activity (Mus musculus) | inhibition (Gallus gallus [2])
1 | CC(C)[Si](OC(=O)C(Cc1cc(I)c(Oc2cc(I)c(O)c(I)c2)c(I)c1)NC(=O)OC(C)(C)C)(C(C)C)C(C)C (configuration not stated) | 4% | 0% | 
2 | CC(=O)NC(Cc1cc(I)c(Oc2cc(I)c(OC(C)=O)c(I)c2)c(I)c1)C(=O)O (configuration not stated) | 67% | 95% | 
3 | CCNC(Cc1cc(I)c(Oc2cc(I)c(O)c(I)c2)c(I)c1)C(=O)O (configuration not stated) | 86% | 45% | 
4 | CC(C)[Si](OC(=O)C(Cc1cc(I)c(Oc2cc(I)c(OCC3CO3)c(I)c2)c(I)c1)NC(=O)OC(C)(C)C)(C(C)C)C(C)C (configuration not stated) | 34% | 0% | 
5 | CCNC(Cc1cc(I)c(Oc2cc(I)c(O)c(I)c2)c(I)c1)C(=O)OCC (configuration not stated) |  |  | 38%
6 | N[C@@H](Cc1cc(I)c(Oc2cc(I)c(O)c(I)c2)c(I)c1)C(=O)O [LEVOTHYROXINE] | 88% | 100% | 
7 | CNC(Cc1cc(I)c(Oc2cc(I)c(O)c(I)c2)c(I)c1)C(=O)O (configuration not stated) | 44% | 87% | 
8 | CCCC(=O)NC(Cc1cc(I)c(Oc2cc(I)c(O)c(I)c2)c(I)c1)C(=O)O (configuration not stated) | 34% | 62% | 
9 | CC(C)(C)OC(=O)NC(Cc1cc(I)c(Oc2cc(I)c(OCC3CO3)c(I)c2)c(I)c1)C(=O)OCC1CO1 (configuration not stated) | 56% | 0% | 
